Results gathered from unrelated publications.
Lines come from different studies, so protocols differ.
Target: Phosphatidylinositol 4,5-bisphosphate 3-kinase catalytic subunit gamma isoform (PIK3CG, Homo sapiens, UniProt P48736)

SMILES | read-out | mode | method | concentration | endpoint | result
CC1=C(C#N)[C@@H](c2ccc3[nH]nc(C)c3c2)C(C#N)=C(c2ccc(Cl)cc2)N1 | cell-free assay | – | competition with immobilised ligand | 1 µM | remaining binding | 100%
Cc1ccc(C(=O)NCc2ccsc2)cc1C#Cc1cn(C(C)C)c2ncnc(N)c12 | enzyme activity | inhibitor | – | 1 µM | activity vs control | 96%
C=CC(=O)Nc1cc(Nc2nccc(Nc3cc(Cl)c(F)cc3C(C)(C)O)n2)c(OC)cc1N1CC[C@@H](N(C)C)C1 | enzyme activity | inhibitor | – | 1 µM | inhibition | 11%
COc1cc(-c2cc(-c3ccc(N4CCNCC4)cc3)cnc2C)cc(OC)c1OC | enzyme activity | inhibitor | – | 0.1 µM | inhibition | 14%
Cc1ccc(C(=O)Nc2ccc(CN3CCN(C)CC3)c(C(F)(F)F)c2)cc1C#Cc1cnc2cccnn12 | enzyme activity | inhibitor | – | 23.5 nM | remaining activity | 85%
C[C@@H]1CN(c2cc(-c3nn(C)c4ccc(OC5(C)CC5)cc34)ncn2)C[C@H](C)O1 | cell-free assay | – | competition with immobilised ligand | 1 µM | remaining binding | 100%
CCCS(=O)(=O)Nc1ccc(F)c(C(=O)c2c[nH]c3ncc(-c4ccc(Cl)cc4)cc23)c1F | enzyme activity | inhibitor | – | 1 µM | inhibition | < 10%
O=C(CSc1nc2nccnc2c(=O)n1CCc1ccccc1)Nc1nccs1 | enzyme activity | inhibitor | – | 10 µM | inhibition | 9%
Cc1c(NC(=O)c2cc(C(N)=O)nc3cc(F)ccc23)c(C(F)(F)F)nn1Cc1ccc(C#N)cc1 | cell-free assay | – | competition with immobilised ligand | 1 µM | remaining binding | 80%
CS(=O)(=O)Nc1cccc(-c2csc(NC(=O)CSc3nc4nccnc4c(=O)n3CCc3ccccc3)n2)c1 | enzyme activity | inhibitor | – | 10 µM | inhibition | 20%
Cc1ccc(NC(=O)c2ccc(C)c(C(F)(F)F)c2)cc1C#Cc1nn(C2CCC(O)CC2)c2ncnc(N)c12 (stereo not drawn) | enzyme activity | inhibitor | – | 10 µM | remaining activity | 87%
Nc1ncnc2occ(-c3ccc(NC(=O)Nc4cc(C(F)(F)F)ccc4F)cc3)c12 | cell-free assay | inhibitor | – | 20 µM | remaining signal | 54%
